CCR6 antagonist: antagonists of human CCR6 receptor. inhibition, % at 20 µM. hit rate 0.49% among 340,000. CHO-K1 CCR6 PathHunter beta-arrestin, luminescence, CCL20-stimulated. P51684;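 active means compounds whose inhibition of the agonist-driven luminescence signal at 20 µM reaches about 50%, limit read from the data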;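 further: cells stimulated with CCL20 at 14 nM final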
Target sequence (P51684 whole entry, looked up): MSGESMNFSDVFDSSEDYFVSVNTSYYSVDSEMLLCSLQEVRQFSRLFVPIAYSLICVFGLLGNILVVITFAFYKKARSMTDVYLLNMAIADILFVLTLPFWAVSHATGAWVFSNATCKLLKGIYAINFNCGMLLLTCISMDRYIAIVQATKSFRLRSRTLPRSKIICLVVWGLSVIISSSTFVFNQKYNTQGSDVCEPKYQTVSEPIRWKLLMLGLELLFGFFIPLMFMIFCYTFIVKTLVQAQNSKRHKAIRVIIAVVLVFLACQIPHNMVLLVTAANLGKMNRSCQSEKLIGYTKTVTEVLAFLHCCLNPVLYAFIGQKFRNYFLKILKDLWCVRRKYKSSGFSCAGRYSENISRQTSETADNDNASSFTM
m5-HT2A agonist: activates the mouse 5-HT2A serotonin receptor | activation, % at 7.6 µM | CHO-K1 mHTR2A beta-arrestin complementation, luminescence; percent of 30 µM serotonin response | hit rate 0.66% among 360,000;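 active means activation above a run cutoff, the mean activation of all tested compounds plus 3 SD, cut at about 14% in these data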
APJ antagonist: blocks the human apelin receptor APJ. P35414. inhibition, % at 20 µM. CHO-K1 APJ beta-arrestin complementation, luminescence. hit rate 0.32% among 330,000;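 active means inhibition above about 40% at 20 µM, limit read from the data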;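 further: cells challenged with 10 nM apelin-13 agonist together with compound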
APJ ag: activates the human apelin receptor APJ; CHO-K1 APJ PathHunter beta-arrestin, luminescence; 0% DMSO wells, 100% apelin; activation, % at 20 µM; P35414; hit rate 0.11% among 330,000; AID 2520;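 active means activation more than six SD over the plate average, tested at 20 µM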
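Test system – PathHunter CHO-K1 APJ (AGTRL-1) beta-arrestin reporter cells · Input – 1000 cells/well · Compound – single test compound dose, 20 µM final, 1% DMSO · Times – compound stimulation 90 min at 25 °C, detection 60 min · Technique – beta-gal luminescence · Read-out basis – APJ–arrestin association signal · Control set – negative DMSO alone, positive Apelin-13 at 10 nM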
CXCR6 inh: inhibitors of human CXCR6 receptor; CHO-K1 PathHunter CXCR6 beta-arrestin, luminescence; AID 602244; O00574; hit rate 0.36% among 360,000; inhibition, % at 20 µM; in the data active means inhibition above about 34%, passing the limit was not always enough;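 further: antagonist mode with CXCL16 agonist at 10 nM final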
NTR1 ag: NTR1 (human) agonism | P30989 | NTR1-U2OS beta-arrestin-GFP spot imaging, agonist mode | activation, % at 20 µM | hit rate 0.17% among 330,000 | AID 493036;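 active means activation at or above 40% of the spot to cytoplasm intensity ratio, with at least 20 cells analyzed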
A number is an active result; n = inactive; x = no result given. Shown are actives, neighbours in structure and some others; about 1.5% of the full set was active somewhere.

SMILES | CCR6 antagonist | m5-HT2A agonist | APJ antagonist | APJ ag | CXCR6 inh | NTR1 ag
O=S(=O)(NC1CC(NS(=O)(=O)OCC(Cl)(Cl)Cl)C2CCCCC12)OCC(Cl)(Cl)Cl (centres undefined) | n | 15 | n | n | n | n
COC1=C(Br)C(=O)c2ncccc2C1=O | 79 | n | x | x | 59 | x
COC(=O)C[C@H]1C=C[C@@H](NC(=O)NC2CCCCC2)[C@@H](CO)O1 | x | n | x | x | x | x
CCC1=NN(C(=O)c2ccc(Cl)cc2)C(O)(c2ccc(C)cc2)C1 (centres undefined) | 64 | n | n | n | n | n
CC(=O)OCCCNc1cc(Sc2ccc(Cl)cc2)c2nonc2c1[N+](=O)[O-] | 104 | n | x | x | 92 | x
Cc1ccc(NC(=O)CCNS(=O)(=O)c2ccc3[nH]c(=O)oc3c2)cc1 | n | n | n | n | n | n
Cc1c(N=NC2=C(O)CCCC2=O)c(=O)n(-c2ccccc2)n1C | 70 | n | n | n | 49 | n
COc1cc(C(=O)COC(=O)c2ccncc2)cc(OC)c1OC | n | n | n | n | n | n
O=C(C=Cc1cccc(O)c1)c1ccccc1O | n | n | x | x | n | x
O=C1/C(=C/c2ccc(O)c(O)c2)SC(=S)N1Nc1ccccc1 | 61 | n | x | x | 51 | x
CCC(=O)NCCc1cc2ccc(C)cc2[nH]c1=O | n | n | n | n | n | n
Cc1c(C(=O)Nc2nccs2)sc2nc(-c3cccs3)cc(C(F)(F)F)c12 | 53.4 | n | n | n | n | n
O=C(CCC(=O)N1CCN(c2ccc(C(F)(F)F)cn2)CC1)c1cccs1 | n | n | n | n | n | n
O=C(OCc1cnc(Cl)s1)c1ccccc1Cl | n | n | n | n | n | n
CN(CCCn1cnc2c(OCc3ccccc3)ncnc21)Cc1ccco1 | x | n | x | x | n | x
CCCOc1ccc(/C(O)=C2/C(=O)C(=O)N(c3ccccn3)C2c2ccc(OC)cc2)cc1C (centres undefined) | n | n | n | n | n | n
O=C(NCc1ccc2c(c1)OCO2)c1nc(S(=O)(=O)Cc2ccccc2)ncc1Cl | 63 | n | n | n | n | n
COc1cc(/C=C2/C(=O)ON=C2C)cc(Cl)c1O | 59 | n | n | n | n | n
N#C/C(=C\c1ccc(O)c(O)c1)S(=O)(=O)c1ccccc1 | 53 | n | n | n | n | n
CC(=O)Nc1ccc(CN2CCN(Cc3ccc(C)cc3)C(CCO)C2)cc1 (centres undefined) | n | n | n | n | n | n
CC1=NN(c2ccccc2)C(=O)/C1=C/C=C/c1ccc(N(C)C)cc1 | 89 | n | x | x | 71 | x
O=C(Oc1c(Cl)cc(Cl)c2cccnc12)c1cccc([N+](=O)[O-])c1 | 68.4 | n | n | n | n | n
CCN(CC)c1ccc2cc(C(=O)NNC(=O)c3ccc(S(=O)(=O)N4CCCCC4)cc3)c(=O)oc2c1 | 69.0 | n | x | x | n | x
CCN(CC)c1ccc(N=C2C(=O)Nc3ccccc32)cc1 | n | n | n | n | n | n
CCOC(=O)Nc1cc(N)ncn1 | n | n | x | x | n | x
SMILES | CCR6 antagonist | m5-HT2A agonist | APJ antagonist | APJ ag | CXCR6 inh | NTR1 ag
O=C1CCC/C(=N/Nc2ccc(Cl)cc2)C1 | n | n | n | n | n | n
CN(Cc1ccccc1)C(=S)NC(=O)c1ccc(-c2ccccc2)cc1 | 57.0 | n | n | n | n | n
Cc1ccc(C(=O)NCC(=O)OCc2c(F)cccc2Cl)s1 | n | n | n | n | n | n
Cc1ccc(C2C(C#N)=C(N)Oc3n[nH]c(-c4cccs4)c32)cc1 (centres undefined) | n | n | n | n | n | n
COc1cccc(CNC(=O)[C@@H]2CCCN2C(=O)[C@H]2CCCCN2C(=O)c2cccc3ccccc23)c1 | x | n | x | x | n | x
Cc1ccc(NS(=O)(=O)c2cc([N+](=O)[O-])ccc2NNC(=S)Nc2cccc(Cl)c2)c(C)c1 | 81.2 | n | x | x | 58.4 | x
CC/C(=C\C1CCCCC1)C(NP(=O)(c1ccccc1)c1ccccc1)c1ccccc1 (centres undefined) | n | n | n | n | 43.7 | n
COc1cc(OC)c(N(C)S(=O)(=O)c2cccc(C(=O)OCC(=O)N(C)C3CCCCC3)c2)cc1Cl | n | n | x | x | n | x
NS(=O)(=O)OCCCc1ccc(C(F)(F)F)cc1 | n | n | n | n | n | n
